Measured values as given in article PMC4980657 (Journal of medicinal chemistry, 2015).
Read-outs that look alike come from different tables or passages of the source.

What was measured:
[1] = biological target: PCP binding site of the NMDA receptor; conditions: mean from two experiments, rat brain membranes; for inhibition (%) of [3H]TCP binding: test ligand at 1.0 μM
Summary of the method: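 Outsourced to a contract lab using rat brain membrane suspensions and [3H]TCP as radioligand. Test ligands were first screened at 1 μM for percent inhibition of [3H]TCP binding. […] Values are the mean of two experiments.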

[2] = biological target: PCP binding site of the NMDA receptor; conditions: rat brain membranes, cited from earlier work; for Ki: read-out: [3H]TCP Ki; for inhibition (%) of [3H]TCP binding: test ligand at 1.0 μM
[3] = biological target: PCP binding site of the NMDA receptor; conditions: read-out: Ki vs [3H]1; cited from earlier work

Row | SMILES | Ki ([1]; read-out: [3H]TCP Ki) [µM] | inhibition (%) of [3H]TCP binding [1] [%] | Ki [2] [µM] | inhibition (%) of [3H]TCP binding [2] [%] | Ki [3] [µM]
1 | CN(C(=N)Nc1cccc2ccccc12)c1cc(C(F)(F)F)ccc1F [compound 13, 1-(6-fluoro-3-(trifluoromethyl)phenyl)-1-methyl-3-(naphthalen-1-yl)guanidine] | 0.013 | 91.0 |  |  | 
2 | CN(C(N)=Nc1cccc2ccccc12)c1cccc(I)c1 [compound 3, reference compound] |  |  | 0.0319 | 106 | 
3 | CN(C(=N)Nc1cccc2ccccc12)c1cccc(C(F)(F)F)c1 [compound 7, 1-Methyl-3-(naphthalen-1-yl)-1-(3-(trifluoromethyl)phenyl)guanidine] |  |  | 0.0183 | 107 | 0.00268
4 | CN(C(=N)Nc1cc(SCF)ccc1Cl)c1cccc(C(F)(F)F)c1 [compound 46, 3-(2-Chloro-5-(fluoromethylthio)phenyl)-1-methyl-1-(3-(trifluoromethyl)phenyl)guanidine] |  | 57.5 |  |  | 
